Assay results reported in ChEMBL document CHEMBL6153049, “Functionalized regioisomers of the natural product phenazines myxin and iodinin as potent inhibitors of Mycobacterium tuberculosis and human acute myeloid leukemia cells” (Eur J Med Chem, 2025).

Experiments:
Type in all cases: functional, organism-based
Settings in all cases: 168 h
[1] = system: Mycobacterium tuberculosis; test: Antimycobacterial activity against INH-resistant Mycobacterium tuberculosis expressing katG+ assessed as bacterial growth inhibition measured after 1 week by MABA assay
In short: (§1)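 Colonies grown on 7H10+OADC agar at 37 °C, then to mid-log in 7H9+OADC; about 4×10^5 CFU/mL inoculated into 7H9 with escalating compound concentrations. Incubated 37 °C for 1 week, then resazurin (0.6 mM in PBS) mixed 8:5 with 20 % Tween 80 was added and incubated overnight at 37 °C. Fluorescent resorufin read-out gave IC50.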

[2] = system: Mycobacterium tuberculosis; test: Antimycobacterial activity against Rifampicin-resistant Mycobacterium tuberculosis expressing rpoB+ assessed as bacterial growth inhibition measured after 1 week by MABA assay; in short: as §1
[3] = system: Mycobacterium tuberculosis; test: Antimycobacterial activity against INH-resistant Mycobacterium tuberculosis expressing inhA+ assessed as bacterial growth inhibition measured after 1 week by MABA assay; in short: as §1

Compound	IC50 [1] [nM]	IC50 [2] [nM]	IC50 [3] [nM]
[O-][n+]1c2cccc(O)c2[n+]([O-])c2cccc(O)c21	70		
COc1cccc2c1[n+]([O-])c1cccc(O)c1[n+]2[O-]	62.5	62.5	62.5
[O-][n+]1c2ccccc2[n+]([O-])c2c(O)cccc21	50		
CCOCOc1cc(OC)c2c(c1)[n+]([O-])c1ccccc1[n+]2[O-]	62.5	31.2	31.2
[O-][n+]1c2ccccc2[n+]([O-])c2c(O)cc(O)cc21	500	1000	125
COc1cc(O)c2c(c1)[n+]([O-])c1ccccc1[n+]2[O-]	62.5	62.5	16
CCOC(=O)COc1cc(O)c2c(c1)[n+]([O-])c1ccccc1[n+]2[O-]	250	250	62.5
CCOC(=O)COc1cc(OC)c2c(c1)[n+]([O-])c1ccccc1[n+]2[O-]	250	250	250
CC(=O)Oc1cc(O)c2c(c1)[n+]([O-])c1ccccc1[n+]2[O-]	1000	1000	500
CCOc1cc(O)c2c(c1)[n+]([O-])c1ccccc1[n+]2[O-]	62.5	62.5	4
COc1cccc2c1[n+]([O-])c1ccccc1[n+]2[O-]	125	125	125
COc1cc(OC(C)=O)c2c(c1)[n+]([O-])c1ccccc1[n+]2[O-]	125	250	125
CCOCOc1cc(O)c2c(c1)[n+]([O-])c1ccccc1[n+]2[O-]	62.5	31.2	4
COc1cc(OC)c2c(c1)[n+]([O-])c1ccccc1[n+]2[O-]	125	125	125
COCOc1cc(O)c2c(c1)[n+]([O-])c1ccccc1[n+]2[O-]	125	125	125
